Measurements published in ChEMBL document CHEMBL3352514, “Anti-cancer activity of carbamate derivatives of melampomagnolide B” (Bioorg Med Chem Lett, 2014).

Key:
[1] = Growth inhibition of human LOXIMVI cells; assay type: functional; conditions: LOX IMVI
Method in brief: (§1)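 NCI 60-cell-line tumour panel. Compounds were first screened at a single concentration of 10 µM, then tested in 5-dose assays. Growth was read as the change in optical density, expressed as a percentage of control. GI50 is the concentration (µM) that halves cellular growth, and the values were taken from the NCI database.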

[2] = Growth inhibition of human MOLT4 cells; assay type: functional; conditions: MOLT-4; method in brief: as §1
[3] = Growth inhibition of human HCT116 cells; assay type: functional; conditions: HCT-116; method in brief: as §1
[4] = system: HL-60(TB); test: Growth inhibition of human HL-60(TB) cells; assay type: functional
Method in brief: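 Tested in the NCI 60 human tumour cell line panel. Compounds were first screened at a single concentration of 10 µM, and hits were then run in a five-dose assay. Growth was read as the change in optical density, expressed as a percentage of control. GI50 is the concentration that halves cellular growth, taken from the NCI database.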

[5] = Growth inhibition of human HOP92 cells; assay type: functional; conditions: HOP-92; method in brief: as §1
[6] = Growth inhibition of human RXF393 cells; assay type: functional; conditions: RXF 393; method in brief: as §1
[7] = system: SNB-75; test: Growth inhibition of human SNB75 cells; assay type: functional; method in brief: as §1
[8] = system: MDA-MB-468; test: Growth inhibition of human MDA-MB-468 cells; assay type: functional; method in brief: as §1
[9] = Growth inhibition of human RPMI8226 cells; assay type: functional; conditions: RPMI-8226; method in brief: as §1
[10] = system: M14; test: Growth inhibition of human M14 cells; assay type: functional; method in brief: as §1
[11] = system: MDA-MB-435; test: Growth inhibition of human MDA-MB-435 cells; assay type: functional; method in brief: as §1
[12] = system: SR; test: Growth inhibition of human SR cells; assay type: functional; method in brief: as §1
[13] = system: CCRF-CEM; test: Growth inhibition of human CCRF-CEM cells; assay type: functional; method in brief: as §1
[14] = system: IGROV-1; test: Growth inhibition of human IGROV1 cells; assay type: functional; method in brief: as §1
[15] = system: DU-145; test: Growth inhibition of human DU145 cells; assay type: functional; method in brief: as §1
[16] = system: MCF7; test: Growth inhibition of human MCF7 cells; assay type: functional; method in brief: as §1
[17] = Half life in human plasma; assay type: ADME, cell-free
[18] = Growth inhibition of human OVCAR3 cells; assay type: functional; conditions: OVCAR-3; method in brief: as §1
[19] = system: NCI-H522; test: Growth inhibition of human NCI-H522 cells; assay type: functional; method in brief: as §1
[20] = system: T47D; test: Growth inhibition of human T47D cells; assay type: functional; method in brief: as §1
[21] = Growth inhibition of human COLO205 cells; assay type: functional; conditions: COLO 205; method in brief: as §1
[22] = system: K562; test: Growth inhibition of human K562 cells; assay type: functional; method in brief: as §1
[23] = Growth inhibition of human BT549 cells; assay type: functional; conditions: BT-549; method in brief: as §1
[24] = system: TK-10; test: Growth inhibition of human TK10 cells; assay type: functional; method in brief: as §1
[25] = system: ACHN; test: Growth inhibition of human ACHN cells; assay type: functional; method in brief: as §1
[26] = system: SW-620; test: Growth inhibition of human SW620 cells; assay type: functional; method in brief: as §1
[27] = system: CAKI-1; test: Growth inhibition of human CAKI-1 cells; assay type: functional; method in brief: as §1
[28] = system: Malme-3M; test: Growth inhibition of human MALME-3M cells; assay type: functional; method in brief: as §1
[29] = Growth inhibition of human SF539 cells; assay type: functional; conditions: SF-539; method in brief: as §1

Row | SMILES | GI50 [1] [µM] | GI50 [2] [µM] | GI50 [3] [µM] | GI50 [5] [µM] | GI50 [6] [µM] | GI50 [9] [µM] | GI50 [10] [µM] | GI50 [11] [µM] | GI50 [13] [µM] | GI50 [14] [µM] | GI50 [15] [µM] | GI50 [16] [µM] | GI50 [19] [µM] | GI50 [20] [µM] | GI50 [21] [µM] | GI50 [23] [µM] | GI50 [24] [µM] | GI50 [25] [µM] | GI50 [26] [µM] | GI50 [27] [µM] | also measured
1 | C=C1C(=O)O[C@H]2[C@H]1CC/C(COC(=O)N1CCC(F)(F)CC1)=C\CC[C@@]1(C)O[C@@H]21 | 2.23 | 2.05 | 1.41 | 1.45 | 1.2 | 1.98 | 2.84 | 0.46 | 0.68 | 2.31 | 2.44 | 1.62 | 1.25 | 3.07 | 2.06 | 2.69 | 2.6 | 1.79 | 1.46 | 2.03 | GI50 [4]: 2.04 µM; GI50 [7]: 6.13 µM; GI50 [8]: 0.57 µM; GI50 [12]: 1.38 µM; half-life [17]: 8 h; GI50 [18]: 1.69 µM; GI50 [22]: 3.45 µM; GI50 [28]: 1.9 µM; GI50 [29]: 1.98 µM
2 | C=C1C(=O)O[C@H]2[C@H]1CC/C(COC(=O)NCCN1CCCC1)=C\CC[C@@]1(C)O[C@@H]21 | 7.88 | 3.48 | 3.18 | 2.25 | 4.08 | 8.71 | 9.65 | 6.56 | 2.49 | 4.09 | 7.42 | 3.91 | 1.78 | 4.86 | 4.78 | 4.75 | 3.11 | 3.8 | 3.46 | 6.86 | GI50 [4]: 4.15 µM; GI50 [7]: 18 µM; GI50 [8]: 2.3 µM; GI50 [12]: 10.2 µM; half-life [17]: 1.67 h; GI50 [18]: 8.41 µM; GI50 [22]: 3.26 µM; GI50 [28]: 4.18 µM; GI50 [29]: 15 µM
3 | C=C1C(=O)O[C@H]2[C@H]1CC/C(COC(=O)NCCc1ccccn1)=C\CC[C@@]1(C)O[C@@H]21 | 4.96 | 5.54 | 1.89 | 2.25 | 2.22 | 8.2 | 5.58 | 6.01 | 2.65 | 14.4 | 4.59 | 2.85 | 1.64 | 6.19 | 3.54 | 2.6 | 3.78 | 2.75 | 3.13 | 2.88 | GI50 [7]: 3.78 µM; GI50 [8]: 3.22 µM; GI50 [12]: 4.1 µM; half-life [17]: 1.67 h; GI50 [28]: 7.52 µM; GI50 [29]: 5.77 µM
4 | C=C1C(=O)O[C@H]2[C@H]1CC/C(COC(=O)NCCN1CCOCC1)=C\CC[C@@]1(C)O[C@@H]21 | 4.84 | 5 | 2.87 | 2.3 | 3 | 5.72 | 7.97 | 5.89 | 3.03 | 3.49 | 3.74 | 3.54 | 2.13 | 6.32 | 8.89 | 4.99 | 3.93 | 3.74 | 3.48 | 4.31 | GI50 [4]: 3.59 µM; GI50 [7]: 19.5 µM; GI50 [8]: 3.26 µM; GI50 [12]: 3.65 µM; half-life [17]: 1.67 h; GI50 [18]: 6.2 µM; GI50 [22]: 3.37 µM; GI50 [28]: 6.12 µM; GI50 [29]: 14.4 µM
5 | C=C1C(=O)O[C@H]2[C@H]1CC/C(COC(=O)Nc1n[nH]c(SC)n1)=C\CC[C@@]1(C)O[C@@H]21 | 1.95 | 2.32 | 1.13 | 0.65 | 0.9 | 2.57 | 1.59 | 2.24 | 0.62 | 3.66 | 3.49 | 1.33 | 1.26 | 2.23 | 1.79 | 1.47 | 2.51 | 1.75 | 1.12 | 1.99 | GI50 [7]: 1.71 µM; GI50 [8]: 1.29 µM; GI50 [12]: 2.36 µM; half-life [17]: 1.67 h; GI50 [28]: 2.32 µM; GI50 [29]: 1.76 µM
6 | C=C1C(=O)O[C@@H]2C3O[C@]3(C)CC/C=C(\C)CC[C@@H]12 (stereo not given in full) | – | – | 10 | – | – | – | – | – | – | – | – | – | – | – | – | – | – | – | – | 10 | –
7 | C/C1=C\CC[C@@]2(C)O[C@@H]2[C@H]2OC(=O)C(CN(C)C)[C@@H]2CC1 (stereo not given in full) [DIMETHYLAMINOPARTHENOLIDE] | 10 | 3.16 | 5.01 | 10 | 15.8 | 2.51 | 15.8 | 7.94 | 1.99 | 19.9 | 5.01 | 5.01 | 2.51 | 39.8 | 31.6 | 5.01 | 3.16 | 15.8 | 3.98 | 12.5 | GI50 [4]: 1.58 µM; GI50 [18]: 12.5 µM; GI50 [22]: 2.51 µM; GI50 [29]: 2.51 µM
